Measured values reported in ChEMBL document CHEMBL1811915, “Discovery of new chromone containing sulfonamides as potent inhibitors of bovine cytosolic carbonic anhydrase” (Bioorg Med Chem, 2011).

Legend:
[1] = Inhibition of bovine carbonic anhydrase assessed as formation of p-nitrophenol from p-nitrophenyl acetate substrate after 30 mins by spectrophotometric method; set-up: species or system Bos taurus
How it was run: (§1)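 Bovine cytosolic CA (CA-I plus CA-II mix, 98.9% pure), 0.35 U/well, in 50 mM Tris–sulfate pH 7.6 with 0.1 mM ZnCl₂. Compound in DMSO is pre-incubated with enzyme for 10 min at 25 °C and pre-read at 348 nm. p-Nitrophenyl acetate is added to 0.6 mM final, then read at 348 nm after 30 min at 25 °C. Percent inhibition is relative to DMSO control; mean of three independent experiments ± sem.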

[2] = species: Bos taurus; test: Inhibition of bovine carbonic anhydrase assessed as formation of p-nitrophenol from p-nitrophenyl acetate substrate at 0.5 mM after 30 mins by spectrophotometric method; how it was run: as §1

SMILES	Ki [1] [µM]	inhibition [2] [%]	IC50 [1] [µmol]
CS(N)(=O)=O [METHANESULFONAMIDE]	100		
CCOC1Oc2ccccc2C(=O)/C1=C\Nc1cccc(S(N)(=O)=O)c1 (centres undefined)		67.6	17.72
CCOC1Oc2ccc(Br)cc2C(=O)/C1=C\Nc1cccc(S(N)(=O)=O)c1 (centres undefined)		68.8	18.27
CC(=O)Nc1nnc(S(N)(=O)=O)s1 [ACETAZOLAMIDE]		91.3	1.13
CCOC1Oc2c(Br)cc(Br)cc2C(=O)/C1=C\Nc1cccc(S(N)(=O)=O)c1 (centres undefined)		61.2	29.12
NS(=O)(=O)C(F)(F)F [TRIFLUOROMETHANESULFONAMIDE]	0.002		
CCOC1Oc2ccc(Br)cc2C(=O)/C1=C\Nc1ccc(S(N)(=O)=O)cc1 (centres undefined)		65.2	16.12
CCOC1Oc2ccc(CC)cc2C(=O)/C1=C\Nc1cccc(S(N)(=O)=O)c1 (centres undefined)		65.3	11.71
CCOC1Oc2ccccc2C(=O)/C1=C\Nc1ccc(S(N)(=O)=O)cc1 (centres undefined)		64	19.21
CCOC1Oc2ccc(F)cc2C(=O)/C1=C\Nc1cccc(S(N)(=O)=O)c1 (centres undefined)		66.8	11.37
CCOC1Oc2ccc(F)cc2C(=O)/C1=C\Nc1ccc(S(N)(=O)=O)cc1 (centres undefined)		71.2	4.31
CCOC1Oc2ccc(CC)cc2C(=O)/C1=C\Nc1ccc(S(N)(=O)=O)cc1 (centres undefined)		69.7	16.63
CCOC1Oc2c(Br)cc(Br)cc2C(=O)/C1=C\Nc1ccc(S(N)(=O)=O)cc1 (centres undefined)		67.3	21.12
